Source: PubChem BioAssay (several laboratories)
MPTP block = blocks calcium-induced mitochondrial swelling; inhibition, % at 10 µM; isolated mouse mitochondria, Ca2+ swelling absorbance, 30 min; actives 1.4% (n = 360,000);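 active = inhibition of 50% or more, scaled per plate between neutral and stimulator controls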;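 note: 0% = DMSO wells given calcium and 100% = 1 mM EGTA wells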
CHOP inh = inhibitors of CHOP induction in ER stress response | inhibition, % at 10 µM | actives 3.8% (n = 220,000) | CHO-K1 CHOP-promoter luciferase, tunicamycin-induced, 15-18 h | AID 2732;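 active = compounds that reduced the stress-induced luciferase reporter signal by more than about 70% of percent inhibition, limit read from the data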;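 note: 0% = tunicamycin plus vehicle and 100% = wells without tunicamycin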
XBP1 UPR activ = activators of adaptive arm of unfolded protein response (XBP1); activation, % at 20 µM; CHO-XBP1 luciferase reporter, IRE1-XBP1 UPR activation, luminescence; percent of tunicamycin response, DMSO as zero; actives 0.33% (n = 330,000); AID 463104;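 active = versus positive control, 20 µM dose yields 30% or more activation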;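 note: 100% = tunicamycin at 10 µg/mL and 0% = DMSO only wells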
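Material: CHO cell line with stable XBP1 luciferase reporter; buffer or medium: F12 medium containing 10% fetal bovine serum; compound: single point, 20 µM final compound, 1% DMSO; incubation: 6 h treatment, 37 °C; measured by: glow luminescence from Steady-Glo reagent; evaluation: activation, % of tunicamycin; control set: tunicamycin high, DMSO low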
GRIN3A LBD mod = NR3A (human) ligand-binding domain modulation; actives 2.5% (n = 340,000); Tm shift relative to glycine control, % at 25 µM; NR3A LBD differential scanning fluorimetry, Tm shift; 0% = protein alone, 100% = glycine-bound protein;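 active = melting temperature shift of at least 10% of the positive control shift, at one fixed dose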
UPR CHOP act = activators of apoptotic arm of unfolded protein response (CHOP); CHO-CHOP luciferase reporter, UPR activation, luminescence; percent of tunicamycin response over DMSO baseline; activation, % at 10 µM; actives 0.34% (n = 330,000);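 active = at 10 µM dose, activation of 40% or more, normalized to positive control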;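 note: 100% = tunicamycin at 10 µg/mL and 0% = DMSO alone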
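System: CHO-CHOP luciferase reporter cell line; amount: 500 cells/well; buffer or medium: F12 medium containing 10% fetal bovine serum; incubation: 6 h compound exposure at 37 °C after overnight seeding; measured by: luciferase luminescence after 10 min with Steady-Glo reagent; evaluation: % reporter activation, DMSO baseline versus tunicamycin full activation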
aDG glyco up = alpha-DG glycosylation activation. Pro5-aDG cells, alpha-DG glycosylation AlphaScreen (IIH6); 0% Pro5, 100% B10-LARGE cell signal. activation, % at 10 µM. actives 0.22% (n = 360,000);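 active = activation of at least 8% versus controls, or a plate z-score of at least 8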;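 note: Pro5 are CHO cells carrying HIG-tagged alpha-DG that lacks glycosylation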
* hit, by the source's call; . = no result given; ! = not active in a repeat. Shown are actives, neighbours in structure and some others; about 5.6% of the full set was active somewhere.

SMILES | MPTP block | CHOP inh | XBP1 UPR activ | GRIN3A LBD mod | UPR CHOP act | aDG glyco up
O=C1NC(c2ccc(O)cc2)Nc2ccccc21 (stereo not given) | 0.8 | . | -0.7 | -3.8 | 5.5 | -0.1
COc1ccc(C(=O)Nc2cccc(-c3cc4ccccc4oc3=O)c2)cc1[N+](=O)[O-] | -18.1 | 58.0 | . | 11.2* | . | 0.3
O=C(Nc1cccc(-c2nnco2)c1)c1cccs1 | -1.0 | -3.0 | -2.4 | 2.0 | 2.0 | 0.1
Cc1ccc2ncccc2c1NS(=O)(=O)c1ccccc1 | 2.8 | 82.2* | -0.8 | 4.3 | 5.0 | 0.1
Cc1nc(NC(=O)/C=C/c2ccccc2)sc1C(=O)Nc1cccc(Cl)c1 | 4.2 | 56.2 | -2.5 | 31.6* | -0.4 | 0.0
CC(=O)c1c(C)[nH]c(C(=O)Nc2ccc(C)c(S(=O)(=O)N(C)C)c2)c1C | 3.2 | -21.2 | . | -2.4 | . | -0.1
COc1ccc(C2=NOC(C)(c3nnc(-c4ccncc4)o3)C2)cc1 (stereo not given) | 0.1 | . | -0.5 | -1.6 | -0.7 | 0.1
CN(C)S(=O)(=O)c1ccc(Cl)c(NC(=O)COc2ccccc2[N+](=O)[O-])c1 | 0.0 | -9.1 | -0.7 | 12.8* | 3.9 | 0.1
c1csc(C(c2nnnn2C2CCCCC2)N2CCCC3(CCCCC3)C2)c1 (stereo not given) | 2.7 | 81.8* | 2.9 | 1.9 | 7.3 | 0.3
COc1cc(NC(=O)c2cccs2)c(OC)cc1NC(=O)Nc1ccc(F)cc1 | 1.4 | . | -5.7 | 24.7* | 1.8 | -0.2
CC(=O)Nc1ccc(C(=O)N/N=C/c2cccnc2)cc1 | -0.5 | 18.1 | . | 0.2 | . | 0.1
Cn1c2ccccc2c2cc(/C=N/NC(=O)c3cc(O)cc(O)c3)ccc21 | -1.2 | . | -3.4 | 27.6* | 3.0 | -0.1
CSc1nc(N)c2ncn([C@@H]3O[C@H](COP(=O)(O)OP(=O)(O)O)[C@H](O)C3O)c2n1 (stereo not given in full) | . | 9.8 | . | . | . | .
CCc1ccc(Nc2n[n+](-c3ccccc3)c(/C=C/c3ccccc3)s2)cc1 | . | . | -3.6 | . | -9.2 | .
Cn1cnc(S(=O)(=O)Nc2ccc(C(F)(F)F)cc2)c1 | -4.6 | 17.2 | -0.9 | 0.2 | -0.3 | -0.1
C=CCc1ccccc1OCCn1ccnc1 | -2.3 | 11.6 | 0.9 | -2.6 | -0.4 | 0.1
COc1ccc(C(=O)Nc2ccc(S(=O)(=O)N3CCOCC3)cc2)cc1[N+](=O)[O-] | 0.4 | . | -5.4 | 34.7* | 1.9 | -0.1
Nc1ccc(C(=O)N/N=C/c2cn(Cc3cccc(F)c3)c3ccccc23)cc1 | 1.3 | . | -2.2 | 18.1* | -0.1 | 0.4
O=C(COC(=O)c1ccc(OC(F)F)cc1)NCC1CCCO1 (stereo not given) | 0.0 | . | . | . | . | -0.1
COc1ccc(-c2cnc(C(O)c3ccc(C(C)(C)C)cc3)[nH]2)cc1 (stereo not given) | 1.4 | . | . | . | . | 0.0
COc1ccc(/C=C(\C#N)C(=O)OCC(=O)Nc2c(C)cccc2C)cc1 | 1.7 | 75.4* | 0.6 | 3.4 | 1.3 | 0.0
CCc1nnc(NS(=O)(=O)c2ccc(N/C=C\C(=O)c3ccc4ccccc4c3)cc2)s1 | 10.0 | 12.6 | 0.0 | 14.4* | 0.2 | -0.1
O=C(N[C@H]1/C=C\[C@@H](O)CCCC1)OCc1ccccc1 | -3.0 | . | -0.2 | -2.0 | 3.4 | -0.2
COc1cc(NC(=O)c2cccc(F)c2)ccc1NC(=O)c1cc2ccccc2o1 | 0.9 | . | 16.1 | 36.0* | 7.8 | -0.2
COc1ccc(C2CC(c3cc(Br)ccc3F)n3nnnc3N2)cc1 (stereo not given) | -13.1 | 69.2 | 5.4 | 0.6 | 4.2 | -0.1
SMILES | MPTP block | CHOP inh | XBP1 UPR activ | GRIN3A LBD mod | UPR CHOP act | aDG glyco up
CCOC(=O)c1c(/N=C/N(C)C)sc(/C=N/Nc2ccccc2)c1-c1ccccc1 | 4.2 | 82.2* | -0.6 | -1.7 | 3.7 | -0.3
Nc1nn2c(-c3ccccc3)cc(=O)[nH]c2c1N=Nc1ccc(O)cc1 | 9.2 | 4.5 | -0.8 | 26.9* | -1.4 | -0.4
Cc1ccc(NC(=O)CSc2ncn(-c3ccccc3)n2)cc1C | 3.4 | 2.6 | 0.9 | 22.2* | -3.1 | 0.3
CC[C@]12c3[nH]c4ccccc4c3CCN1C(=O)C(CC(=O)NCCc1ccccn1)C[C@@H]2C(=O)N1CCN(C(=O)C2CC2)CC1 (stereo not given in full) | -0.7 | . | -0.1 | -0.2 | 0.4 | 0.8
CC(=O)c1ccc(-n2nncc2-c2ccc([N+](=O)[O-])cc2)cc1 | 0.7 | -19.5 | -1.4 | 0.3 | 0.3 | 0.1
Cc1ccc2c(c1)c(C)c(C)n2CC(O)Cn1nc(C)c(Br)c1C (stereo not given) | 3.3 | 86.3* | -0.9 | -2.2 | -0.7 | -0.1
CC(OC(=O)Cn1cnc2c1c(=O)n(C)c(=O)n2C)C(=O)N(C)c1ccccc1 (stereo not given) | -0.3 | . | -1.4 | -3.2 | 3.2 | -0.2
O=C(COc1ccc(Cl)cc1Cl)N/N=C/c1cccnc1 | -2.5 | . | -1.5 | -0.1 | 2.0 | 0.0
Cc1ccc(C(=O)Nc2ccccc2C(=O)N2CC3(C)CC2CC(C)(C)C3)cc1 (stereo not given) | 0.6 | 92.6* | -2.1 | -1.9 | -2.1 | 0.0
CC1CCCCN1C(=O)/C(=C\c1ccccc1)c1ccccc1 (stereo not given) | 1.2 | 88.5* | -0.9 | -3.1 | 2.1 | 0.1
CCC1(c2ccccc2)NC(=O)N(CC(=O)Nc2ccc(OC)nc2)C1=O (stereo not given) | -1.5 | . | -0.9 | -1.6 | 1.1 | -0.4
COc1ccc(S(=O)(=O)N(CCN2CCOCC2)Cc2cc(OC)ccc2OC)cc1 | 0.0 | 11.2 | -0.1 | 16.0* | 1.2 | 0.4
Cc1sc2cc3c(c(C(=O)c4ccccc4)[n+]2c1C)-c1cccc2cccc-3c12 | . | -19.3 | . | -3.6 | . | .
CCOc1cc(/C=N/NC(N)=O)cc(Br)c1OCc1ccccc1F | 0.1 | 67.7 | 1.5 | -16.5 | 4.2 | -0.2
O=C(Cn1sc2ccccc2c1=O)Nc1ccccc1 | 4.8 | . | . | . | . | -0.4
C=CCc1cccc2cc(C(=O)Nc3ccc(S(=O)(=O)Nc4nnc(CC)s4)cc3)c(=O)oc12 | -9.3 | 72.4* | . | -9.2 | . | 0.0
CS(=O)(=O)c1ccc2sc(NC(=O)c3cc4ccccc4o3)nc2c1 | 1.6 | -28.1 | -1.1 | 11.3* | 5.3 | -0.2
C[C@@H]1CCC[C@@]2(O[C@@H](CCO)C[C@H](O)[C@H]2O)O1 | 1.8 | . | 0.1 | -4.8 | -2.3 | 0.0
Brc1ccc(Oc2nsnc2N2CCOCC2)cc1 | 0.6 | 83.7* | -2.1 | 1.2 | 0.9 | -0.3
CCn1cc(C(=O)O)c(=O)c2cc(F)c(N3CCN(S(=O)(=O)c4ccc(NC(=O)OC)cc4)CC3)cc21 | 12.7 | 2.6 | -0.7 | -4.3 | 0.9 | 1.3
O=C(CSc1ncc(-c2ccccc2)n1C1CCCC1)N1CCc2ccccc21 | 7.6 | 74.6* | 1.2 | -3.1 | 1.3 | 0.0
COc1ccc(C(O)(CCN2CCOCC2)c2ccccc2)cc1 (stereo not given) | 1.2 | . | 0.6 | -6.0 | -1.4 | 0.0
